≈ marks a conversion by molar mass, not a printed value.
Experiments:
Format in all cases: functional
Candida albicans [1] = assay: Antimicrobial activity against azole-resistant Candida albicans isolate CA10 assessed as growth at 2 ug/ml cotreated with 0.016 ug/ml calcineurin signaling inhibitor Tacrolimus after 48 hrs by microdilution checkboard technique relative to control; parameters: scale not given: the % may be the effect or the level left
How it was run: (§1)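 Checkerboard microdilution in MOPS-buffered RPMI 1640 (pH 7.0, 2% dextrose). Final ranges: azole 0.125–128 μg/ml (FLC) or 0.008–8 μg/ml (ITR, VRC), tacrolimus 0.002–0.125 μg/ml; solvent 1% in single-drug wells. Inoculum 2.5 × 10^3 CFU/ml, 35°C, 48 h. Growth % = background-subtracted OD492 of each well / drug-free well. Triplicate on different days.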

Candida albicans [2] = assay: Antimicrobial activity against azole-resistant Candida albicans isolate CA10 assessed as growth at 8 ug/ml cotreated with 0.125 ug/ml calcineurin signaling inhibitor Tacrolimus after 48 hrs by microdilution checkboard technique relative to control; parameters: scale not given: the % may be the effect or the level left
How it was run: (§2)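 CA10 in RPMI 1640 with 2% dextrose and 0.165 M MOPS, pH 7.0. Checkerboard used twofold dilutions, with azole alone in row H and the drug-free growth control in well H1. Final inoculum was 2.5 × 10^3 CFU/ml, incubated 35°C for 48 h, with OD read at 492 nm. Growth % = background-subtracted well OD / drug-free well OD. Run in triplicate on different days.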

Candida albicans [3] = assay: Antimicrobial activity against azole-resistant Candida albicans isolate CA10 assessed as growth at 32 ug/ml after 48 hrs by microdilution checkerboard technique relative to control; how it was run: as §1
Candida albicans [4] = assay: Antimicrobial activity against azole-resistant Candida albicans isolate CA16 after 48 hrs by broth microdilution method; details: isolate CA16, 48 h
How it was run: (§3)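 CLSI M27-A2 broth microdilution was run in RPMI 1640 (pH 7.0, 2% dextrose, 0.165 M MOPS). Inoculum was 2.5 × 10^3 CFU/ml, incubated 35°C for 48 h without shaking. Plates were read visually (0–5 scale) and at OD 492 nm. MIC80 = lowest concentration giving an 80% absorbance decrease vs drug-free control. Triplicate.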

Candida albicans [5] = assay: Antimicrobial activity against azole-resistant Candida albicans isolate CA137 cotreated with calcineurin signaling inhibitor Tacrolimus after 48 hrs by microdilution checkerboard technique; details: isolate CA137, 48 h
How it was run: (§4)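 Checkerboard microdilution in MOPS-buffered RPMI 1640 (pH 7.0, 2% dextrose) with 2.5 × 10^3 CFU/ml for 48 h at 35°C. Final FK506 was 0.002–0.125 μg/ml. Azole finals were FLC 0.125–128 μg/ml, and ITR and VRC 0.008–8 μg/ml. MIC80 is an 80% OD492 decrease vs drug-free control. Interaction was scored by FICI (synergy ≤0.5, antagonism >4) and by ΔE from triplicates.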

Candida albicans [6] = assay: Antimicrobial activity against azole-resistant Candida albicans isolate CA10 assessed as growth at 4 ug/ml cotreated with 0.016 ug/ml calcineurin signaling inhibitor Tacrolimus after 48 hrs by microdilution checkboard technique relative to control; parameters: scale not given: the % may be the effect or the level left; how it was run: as §2
Candida albicans [7] = assay: Antimicrobial activity against azole-resistant Candida albicans isolate CA10 assessed as growth at 0.25 ug/ml cotreated with 0.016 ug/ml calcineurin signaling inhibitor Tacrolimus after 48 hrs by microdilution checkboard technique relative to control; parameters: scale not given: the % may be the effect or the level left
How it was run: (§5)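 Checkerboard microdilution in RPMI 1640 (pH 7.0, 2% dextrose, 0.165 M MOPS). Azole dilutions run along columns and FK506 along rows, at 4× final concentration. Final inoculum 2.5 × 10^3 CFU/ml from Sabouraud-subcultured cells. Incubated 35°C for 48 h; OD read at 492 nm. Background from microorganism-free plates subtracted. Growth % = well OD / drug-free well OD. Triplicate on different days, values averaged.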

Candida albicans [8] = assay: Antimicrobial activity against azole-resistant Candida albicans isolate CA10 assessed as growth at 0.063 ug/ml after 48 hrs by microdilution checkerboard technique relative to control; how it was run: as §1
Candida albicans [9] = assay: Antimicrobial activity against azole-resistant Candida albicans isolate CA10 assessed as growth at 8 ug/ml co-treated with 0.004 ug/ml calcineurin signaling inhibitor tacrolimus after 48 hrs by microdilution checkboard technique relative to control; parameters: scale not given: the % may be the effect or the level left; how it was run: as §2
Candida albicans [10] = assay: Antimicrobial activity against azole-resistant Candida albicans isolate CA10 assessed as growth at 128 ug/ml after 48 hrs by microdilution checkerboard technique relative to control; how it was run: as §1
Candida albicans [11] = assay: Antimicrobial activity against azole-resistant Candida albicans isolate CA10 assessed as growth at 2 ug/ml co-treated with 0.031 ug/ml calcineurin signaling inhibitor tacrolimus after 48 hrs by microdilution checkboard technique relative to control; parameters: scale not given: the % may be the effect or the level left; how it was run: as §5
Candida albicans [12] = assay: Antimicrobial activity against azole-susceptible Candida albicans isolate CA8 co-treated with calcineurin signaling inhibitor tacrolimus after 48 hrs by microdilution checkerboard technique; details: isolate CA8, 48 h; how it was run: as §4
Candida albicans [13] = assay: Antimicrobial activity against azole-resistant Candida albicans isolate CA10 assessed as growth at 0.016 ug/ml after 48 hrs by microdilution checkerboard technique relative to control; how it was run: as §1
Candida albicans [14] = assay: Antimicrobial activity against azole-resistant Candida albicans isolate CA10 assessed as growth at 64 ug/ml co-treated with 0.016 ug/ml calcineurin signaling inhibitor tacrolimus after 48 hrs by microdilution checkboard technique relative to control; parameters: scale not given: the % may be the effect or the level left; how it was run: as §2
Candida albicans [15] = assay: Antimicrobial activity against azole-susceptible Candida albicans isolate CA12 after 48 hrs by broth microdilution method; details: isolate CA12, 48 h; how it was run: as §3
Candida albicans [16] = assay: Antimicrobial activity against azole-resistant Candida albicans isolate CA10 assessed as growth at 16 ug/ml cotreated with 0.063 ug/ml calcineurin signaling inhibitor tacrolimus after 48 hrs by microdilution checkerboard technique relative to control; parameters: scale not given: the % may be the effect or the level left; how it was run: as §1
Candida albicans [17] = assay: Antimicrobial activity against azole-resistant Candida albicans isolate CA10 assessed as growth at 0.25 ug/ml co-treated with 0.008 ug/ml calcineurin signaling inhibitor tacrolimus after 48 hrs by microdilution checkboard technique relative to control; parameters: scale not given: the % may be the effect or the level left; how it was run: as §5
Candida albicans [18] = assay: Antimicrobial activity against azole-resistant Candida albicans isolate CA10 assessed as growth at 2 ug/ml after 48 hrs by microdilution checkerboard technique relative to control; how it was run: as §1
Candida albicans [19] = assay: Antimicrobial activity against azole-susceptible Candida albicans isolate CA129 co-treated with calcineurin signaling inhibitor tacrolimus after 48 hrs by microdilution checkerboard technique; details: isolate CA129, 48 h; how it was run: as §4
Candida albicans [20] = assay: Antimicrobial activity against azole-resistant Candida albicans isolate CA10 assessed as growth at 0.004 ug/ml after 48 hrs by microdilution checkerboard technique relative to control; how it was run: as §1
Candida albicans [21] = assay: Antimicrobial activity against azole-resistant Candida albicans isolate CA10 assessed as growth at 0.125 ug/ml co-treated with 0.004 ug/ml calcineurin signaling inhibitor tacrolimus after 48 hrs by microdilution checkboard technique relative to control; parameters: scale not given: the % may be the effect or the level left; how it was run: as §1
Candida albicans [22] = assay: Antimicrobial activity against azole-resistant Candida albicans isolate CA10 assessed as growth at 32 ug/ml cotreated with 0.063 ug/ml calcineurin signaling inhibitor Tacrolimus after 48 hrs by microdilution checkboard technique relative to control; parameters: scale not given: the % may be the effect or the level left; how it was run: as §2
Candida albicans [23] = assay: Antimicrobial activity against azole-susceptible Candida albicans isolate CA5 after 48 hrs by broth microdilution method; details: isolate CA5, 48 h; how it was run: as §3
Candida albicans [24] = assay: Antimicrobial activity against azole-resistant Candida albicans isolate CA10 assessed as growth at 128 ug/ml cotreated with 0.125 ug/ml calcineurin signaling inhibitor Tacrolimus after 48 hrs by microdilution checkboard technique relative to control; parameters: scale not given: the % may be the effect or the level left; how it was run: as §1

## OC(Cn1cncn1)(Cn1cncn1)c1ccc(F)cc1F [FLUCONAZOLE]
Candida albicans [1]
  Activity: 20%
Candida albicans [2]
  Activity: 2%
Candida albicans [3]
  Activity: 48%
Candida albicans [4]
  MIC: 64 µg/mL (≈ 209 µM)
Candida albicans [5]
  MIC: 0.5 µg/mL
Candida albicans [6]
  Activity: 18%
Candida albicans [7]
  Activity: 23%
Candida albicans [8]
  Activity: 93%
Candida albicans [9]
  Activity: 34%
Candida albicans [10]
  Activity: 48%
Candida albicans [11]
  Activity: 12%
Candida albicans [12]
  MIC: 66 µg/mL
Candida albicans [13]
  Activity: 96%
Candida albicans [14]
  Activity: 16%
Candida albicans [15]
  MIC: 4 µg/mL (≈ 13.1 µM)
Candida albicans [16]
  Activity: 7%
Candida albicans [17]
  Activity: 39%
Candida albicans [18]
  Activity: 54%
Candida albicans [19]
  MIC: 0.25 µg/mL
Candida albicans [20]
  Activity: 99%
Candida albicans [21]
  Activity: 67%
Candida albicans [22]
  Activity: 1%
Candida albicans [23]
  MIC: 0.25 µg/mL (≈ 0.816 µM)
Candida albicans [24]
  Activity: 0%
